Screening results as filed in PubChem BioAssay.
Only some compounds are listed: those with a hit (about 2.4% of all), similar ones and a draw of the others.
S100A4 inh HTS – inhibitors of S100A4-myosin IIA peptide binding, primary screen, biochemical, fluorescence polarization, TAMRA-MyoIIA peptide | Protein S100-A4 (Homo sapiens), P26447 | inhibition, % at 10.7 µM | actives 0.14% (n = 360,000) | AID 652163, 2013;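 active = mean inhibition of at least 70% across replicates, with every replicate also reaching that level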
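Compound dosing: one dose per compound; test system: human S100A4 monomer with TAMRA-labelled myosin IIA peptide; probe or stimulus: TAMRA-labelled myosin IIA heavy-chain peptide probe, 5 nM; medium: HEPES buffer with Ca2+, pH 7.2; schedule: 5 min incubation before reading; benchmarks: neutral control DMSO, positive control TFP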
Ecoli rRNA inh – reduced GFP signal of wild-type E. coli, primary screen, bacterial rRNA inhibitor project, GFP/RFP fluorescence, OD600, single point; E. coli WT GFP vs humanized-ribosome RFP mutants, 24 h; hits give low values; DMSO median 0, no signal -100; actives 1.6% (n = 350,000); GFP signal change (wild-type ribosome), % (concentration not given with the values);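 active = significant combined selectivity score with lowered wild-type GFP, culture density cut under 30%, mutant RFP and density less affected; inactive = any of these conditions unmet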
ARNT TACC3 PPI – disruptors of ARNT/TACC3 protein interaction, primary screen, biochemical, AlphaScreen, single concentration; AlphaScreen His-ARNT PAS-B/GST-TACC3 binding, luminescence; TACC3 fragment carries E629A point mutation; Transforming acidic coiled-coil-containing protein 3 (Homo sapiens), Q9Y6A5; inhibition, % at 9.99 µM; actives 0.66% (n = 390,000);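 active = mean inhibition of replicates at least 50% and at least half of replicates each reaching 50%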;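 also: 0% = complete ARNT plus TACC3 wells and 100% = ARNT alone without TACC3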
PGC1a acetyl inh – inhibitors of PGC1a acetylation signal, primary screen, cell-based, U2OS, AlphaScreen, inhibitor mode; AlphaScreen anti-acetyl-lysine; with virally co-expressed GCN5 acetyltransferase; inhibition, % at 15.6 µM; actives 0.17% (n = 350,000); AID 651687, 2012;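 active = every replicate shows inhibition of at least 40%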;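 also: 0% = neutral control wells and 100% = positive control wells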
CASP6 VEID inh – human caspase-6 inhibitors, primary screen, biochemical, VEID-R110 fluorescence, single point, set 2; P55212; purified caspase-6, Z-VEID-R110 cleavage fluorescence; inhibition, % at 12.5 µM; actives 0.53% (n = 350,000);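 active = mean inhibition across replicates at least about 35%, with every replicate also reaching that limit, limit read from the data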;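 also: 0% = median of neutral control wells and 100% = no fluorescence left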
ERAP1 HTS inh – human ERAP1 aminopeptidase inhibitors, primary screen, biochemical, single point, plate reader | recombinant ERAP1, Leu-AMC fluorescence, 60 min | inhibition, % at 10.7 µM | actives 0.15% (n = 340,000) | AID 652197, 2013 | Endoplasmic reticulum aminopeptidase 1 (Homo sapiens), Q9NZ08;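 active = mean replicate inhibition of at least 30%, or all replicates individually reaching that 30% level; inactive = mean below 30% and not every replicate reaching it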;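 also: 0% = neutral control wells and 100% = L-leucinethiol positive control wells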
Starred values were filed as active, the others as inactive; nt = no result shown; + = active, no number.

SMILES	S100A4 inh HTS	Ecoli rRNA inh	ARNT TACC3 PPI	PGC1a acetyl inh	CASP6 VEID inh	ERAP1 HTS inh
CC(C)Cn1c(=O)c(C(=O)Nc2cnccn2)c(O)c2ccccc21	nt	nt	21	nt	nt	nt
Oc1c(N=Nc2ccc(F)cc2)ccc2ccccc12	-2	24	6	nt	1	0
Cc1cccc(NC(=S)NC2CC3C=CC2C3)c1 (stereo unspecified)	-2	-21*	-1	21	4	-1
CO[C@@H]1CN(C)C(=O)c2ccc(NC(=O)C3CC3)cc2OC[C@H](C)N(C(=O)CN(C)C)C[C@H]1C	-9	0	-2	1	-4	2
CN(C)CCCN(C(=O)c1ccc(S(=O)(=O)N2CCc3ccccc3C2)cc1)c1nc2c(F)cccc2s1	28	-47*	9	nt	14	3
COc1ccc(N=Nc2cc(C)c(O)c(CN3CCCCC3)c2)cc1	-1	-27*	36	15	2	7
O=C(/C=C/Nc1ccccc1C(F)(F)F)c1ccco1	-2	-22*	11	11	1	-1
CCOc1ccc(/C=N/NC(=S)NC2CC3CC2C2C=CCC32)cc1 (stereo unspecified)	8	-4	-28	12	0	nt
COc1ccc([C@@H]2CC=C(C(=O)O)[C@H](c3ccc(C(C)(C)C)cc3)N2S(=O)(=O)c2ccc(C)cc2)cc1OC	-3	-20*	6	-5	0	nt
C[C@H](CO)N1C[C@H](C)[C@H](CN(C)S(=O)(=O)c2cccc(F)c2)OCc2cn(nn2)CCCC1=O	nt	-3	nt	-5	nt	nt
Cc1ccc(NC(=O)Cc2ccccc2Cl)cc1S(=O)(=O)N(C)C	nt	nt	-24	nt	nt	nt
Cc1cccc(NC(=O)Nc2ccc(S(N)(=O)=O)cc2)c1	-2	-3	nt	12	1	-4
Nc1nnc(SCC(=O)Nc2ccc(Cl)c(C(=O)O)c2)s1	4	12	-1	1	2	-3
Nc1ccc(S(=O)(=O)Nc2cnc3ccccc3n2)cc1	-3	19	-2	-4	9	-1
CCCN1C[C@@H](C)[C@@H](OC)CN(C)C(=O)c2ccc(NC(=O)c3ccccc3F)cc2OC[C@@H]1C	-13	4	-1	-1	nt	nt
CC(C)NC(=O)Nc1cccc2c1O[C@H](CN(C)C(=O)NC(C)C)[C@@H](C)CN(C)C2=O	nt	0	nt	nt	nt	nt
CNC[C@H]1Oc2ccc(NC(=O)Nc3ccc(OC)cc3)cc2C(=O)N([C@@H](C)CO)C[C@@H]1C	4	0	nt	-2	-1	1
C[C@H](CO)N1C[C@H](C)[C@H](CN(C)C(=O)NC2CCCCC2)OCCCC[C@H](C)Oc2ccc(N(C)C)cc2C1=O	25	-3	-3	8	3	-2
C[C@H](CO)N1C[C@H](C)[C@H](CN(C)S(=O)(=O)c2cccs2)Oc2c(NC(=O)c3ccncc3)cccc2C1=O	1	0	+	12	0	4
C[C@@H]1CN(C)C(=O)c2cccc(NS(C)(=O)=O)c2O[C@@H]1CN(C)S(C)(=O)=O	nt	0	nt	nt	nt	nt
COCC(=O)Nc1ccc2c(c1)C(=O)N(C)[C@H]1CC[C@@H](CC(=O)NCC3CCCCC3)O[C@H]1CO2	3	0	-5	9	3	-4
CCCCOc1ccc(C(=O)Oc2cc(C)[nH]c(=O)c2[N+](=O)[O-])cc1	-2	5	46*	12	3	-5
O=C(O)C1CCCCC1C(=O)Nc1nc(-c2ccc(Cl)s2)cs1 (stereo unspecified)	-16	-26	nt	nt	46*	5
CO[C@H]1CN(C)C(=O)c2ccc(NS(=O)(=O)CC(F)(F)F)cc2OC[C@H](C)N(Cc2cccnc2)C[C@@H]1C	-20	0	-10	7	-1	2
O=C(O)CCc1ccc(S(=O)(=O)Nc2cc(C(F)(F)F)ccc2N2CCCC2)cc1	-5	2	-3	nt	67*	-1
SMILES	S100A4 inh HTS	Ecoli rRNA inh	ARNT TACC3 PPI	PGC1a acetyl inh	CASP6 VEID inh	ERAP1 HTS inh
S=C(NCCc1ccccc1)Nc1cccc2cnccc12	-1	-27*	15	18	1	-4
CCOC(=O)N1CCN(CC(O)COCCC23CC4CC(CC(C4)C2)C3)CC1 (stereo unspecified)	nt	nt	1	16	nt	nt
CC(=O)OC[C@]1(OC(C)=O)C[C@@]23CC[C@H]4[C@@](C)(CCC[C@@]4(C)C(=O)O)[C@@H]2CC[C@@H]1C3	-10	-14	-2	nt	2	-7
CCCN1CCCCC(NC(=O)COCc2ccccc2)C1=O (stereo unspecified)	4	0	nt	nt	0	-2
Cc1ccc(-c2ccc3c(c2)O[C@H](CN(C)C(=O)CN(C)C)[C@H](C)CN([C@H](C)CO)S3(=O)=O)cc1	5	4	3	-2	0	1
NC(=O)c1cc(NC(=O)c2ccc(NS(=O)(=O)c3cccs3)cc2)cc(C(N)=O)c1	-4	7	35*	3	-1	-2
Cc1cc(C)[n+](-c2ccc(Oc3ccccc3)c(S(=O)(=O)[O-])c2)[nH]1	-6	1	2	nt	41*	nt
C=C(C)C(=O)Nc1cccc(C2=NOC3(C2)C[C@H](C(N)=O)N(C(=O)COc2ccc(Cl)cc2)C3)c1 (stereo partly specified)	-4	nt	2	nt	51*	2
CN(C)CC(=O)N1[C@H](CO)[C@H](c2ccc(C#CC3CCCCC3)cc2)[C@@H]1C#N	-10	-53	nt	-42	0	2
O=C(/C=C/c1ccccc1[N+](=O)[O-])N1CCN(c2ccc(F)cc2)CC1	-2	-30*	-10	nt	1	-3
COc1ccc(CN(C)C[C@@H]2OCCCC[C@H](C)Oc3ccc(NS(=O)(=O)c4cn(C)cn4)cc3C(=O)N([C@H](C)CO)C[C@H]2C)cc1	3	4	3	12	-1	-5
COc1ccc(NS(=O)(=O)c2ccc(Cl)c(NC(=O)c3ccccc3F)c2)cc1	-2	-13*	2	-9	2	1
Cc1ccccc1N1Cc2ccccc2C1=O	-4	3	nt	nt	1	2
Oc1c(Cl)cc(CN2CCCCC2)c2cccnc12	nt	nt	77*	2	nt	nt
COc1ccc(NC(=O)c2cccn(CC=C(C)C)c2=O)cc1	-3	-26*	-5	8	-1	-1
COc1cc(-c2nnc(COC(=O)c3ccc(C)o3)o2)cc(OC)c1OC	0	9	-8	1	35*	3
COc1ccc2nc3cc([N+](=O)[O-])ccc3c(NNc3ccc([N+](=O)[O-])cc3)c2c1	8	-18*	3	-2	0	1
C[C@@H]1CN([C@H](C)CO)S(=O)(=O)c2ccc(-c3cccc(C#N)c3)cc2O[C@@H]1CN(C)C	14	-1	0	-1	2	-2
